# Key:
# [1] = In vitro drug-release assay by dialysis; format: physicochemical; conditions: 37°C, PBS pH 7.4, 48 hours, n=3
# In short: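 Dialysis in 2,000 Da MWCO bag against PBS pH 7.4, stirred 48 h at 37±0.5°C. Medium sampled at time points and replaced. Total drug found by methanol disruption of liposomes. Quantified by HPLC: C18 column, methanol/0.025 M KH2PO4 (11:89, pH 3 with H3PO4), 1.0 mL/min, UV 210 nm; n=3.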
# H22 cells = assay: In vitro cytotoxicity, MTT assay; format: cell-based, murine; conditions: n=3
# In short: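 Log-phase H22 cells seeded at 10^4/well, grown 24 h, medium renewed. Treated at 0.8, 4, 20, 100, 500 μg/mL for 24 or 48 h; blank liposomes at matched concentrations. MTT (5 mg/mL stock in PBS) added for 4 h, formazan dissolved in DMSO, A490 read. Inhibition rate = (1 − A490 treated/A490 untreated)×100.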
# [2] = Biodistribution study in H22 tumor-bearing mice; format: in vivo; conditions: n=6; for AUC0–8 / Cmax / t½: 2 mg/kg intravenous
# In short: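 Subcutaneous H22 model: ascites cells from donor mice diluted in saline to 1×10^7/mL and injected into right hind limb (~0.1 mL/10 g). At ~300 mm3 tumor, mice randomized; single tail-vein 2 mg/kg; killed at 1, 2, 4, 8 h (n=6). Tumor and organs rinsed, weighed, homogenized 1:4 w/v in saline. HCl/IS/acetone extraction; FDA-validated LC-MS/MS. Noncompartmental AUC0–8, Cmax; Te = AUC target/(target+untargeted)×100.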
# H22 tumor-bearing mice = assay: In vivo antineoplastic activity in H22 tumor-bearing mice; conditions: 2 mg/kg per day, days 1–9, measured on day 10, n=10
# In short: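 H22 cells in saline (1×10^7/mL) injected subcutaneously in right hind limb on day 0. Mice randomized to PBS control or treatment, 2 mg/kg tail vein daily on days 1–9 (n=10). Tumor volume by caliper and body weight daily. Killed day 10 and tumors excised and weighed. IRw = (1 − Wdrug/Wcontrol)×100.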
structure (smiles),measurement,setting,value
"O=C(O)[C@@H]1[C@H](C(=O)O)[C@H]2CC[C@@H]1O2 [DM-NCTD, diacid metabolite of norcantharidin]",In vitro release of DM-NCTD,[1],quickly and completely released
same,IC50 on H22 cell lines,H22 cells; 24 hours,39.6 ± 1.20 µg/mL
same,IC50 on H22 cell lines,H22 cells; 48 hours,30.0 ± 1.73 µg/mL
same,Time at which the highest concentrations were achieved in tissues and tumors,[2]; 2 mg/kg tail vein,2 h
same,AUC0–8,[2]; heart,116.98±10.63 ng⋅h/mL
same,Cmax,[2]; heart,24.08 ± 2.39 ng/mL
same,t½,[2]; heart,110 ± 15 min
same,AUC0–8,[2]; kidney,"1,283.72±66.1 ng⋅h/mL"
same,Cmax,[2]; kidney,427.14 ± 20.81 ng/mL
same,t½,[2]; kidney,56.4 ± 16.8 min
same,AUC0–8,[2]; liver,"1,481.15±51.3 ng⋅h/mL"
same,Cmax,[2]; liver,330.15 ± 13.96 ng/mL
same,t½,[2]; liver,56.4 ± 13.2 min
same,AUC0–8,[2]; lung,266.17±13.55 ng⋅h/mL
same,Cmax,[2]; lung,73.43 ± 6.17 ng/mL
same,t½,[2]; lung,90.6 ± 19.2 min
same,AUC0–8,[2]; spleen,740.09±25.16 ng⋅h/mL
same,Cmax,[2]; spleen,340.11 ± 17.74 ng/mL
same,t½,[2]; spleen,53.4 ± 1.2 min
same,AUC0–8,[2]; tumor,223.18±17.56 ng⋅h/mL
same,Cmax,[2]; tumor,54.57 ± 9.21 ng/mL
same,t½,[2]; tumor,61.2 ± 8.4 min
same,Tumor weight,H22 tumor-bearing mice,1.02 ± 0.3 g
same,IRw (inhibition rate on tumor weight),H22 tumor-bearing mice; vs PBS control,30.14%

# Reference: paper PMC4831591 (International Journal of Nanomedicine, 2016)
